Cneo AK release: Cryptococcus neoformans cell lysis inducers, primary screen, AK release luminescence, single concentration; hit rate 0.2% among 360,000; C. neoformans lysis, adenylate kinase release luminescence, 4 h; normalised: neutral wells 0, clomiphene wells 100; lysis activity, % at 15 µM;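 active = mean lysis activity across replicates of at least 80%, whatever share of replicates individually reach that level; inactive = mean lysis activity below 80%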
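Material: C. neoformans cells | Amount: Yeast cell density of 5 × 10^6 cells/mL | Medium: Fresh YPD growth medium | Dosing: Single dose | Times: Static 4 h at 37 °C with compound, 1 h detection | Detection: AK luminescence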
Xi reactivation: activators of inactive X chromosome reactivation, primary screen, imaging, XiGFP fibroblasts, GFP high-content imaging, set 2; hit rate 0.055% among 360,000; activation, % at 7.58 µM; AID 743238, 2013; XiGFP mouse fibroblasts, % GFP-positive cells imaging, 3 d; cells co-treated with 5-aza-dC sensitizer; scaled so ellipticine positive control = 100%;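 active = mean normalized replicate activation at least 10% and every replicate at or above 10%; inconclusive = only one of the two criteria met; inactive = mean below 10% and not all replicates reach 10%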;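 note: 0% = median of on-plate neutral control wells and 100% = ellipticine 6 µM median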
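System: 68-5-11 XiGFP fibroblast line | Buffer or medium: DMEM containing 5-aza-dC | Compound: Single point | Times: Compounds 3 days, fix/stain 15 min at room temperature | Benchmarks: Positive control ellipticine, 6 µM final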
DENV2 CPE rescue: inhibitors of DENV2 cytopathic effect, primary screen, cell-based, plate reader, single concentration; DENV2-infected cells, cytopathic effect rescue; CPE inhibition, % at 9.99 µM; hit rate 1.7% among 350,000; AID 651640, 2012; in the data active = CPE inhibition above about 20%, passing the limit was not always enough; inconclusive = no clear call, values can overlap the other calls; tested in BHK-21 cells;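 note: 0% = median of neutral control wells and 100% = median of positive control wells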
PGC1a acetyl inh: inhibitors of PGC1a acetylation signal, primary screen, cell-based, U2OS, AlphaScreen, inhibitor mode | AlphaScreen anti-acetyl-lysine; with virally co-expressed GCN5 acetyltransferase | inhibition, % at 15.6 µM | hit rate 0.17% among 350,000 | AID 651687, 2012;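 active = every replicate shows inhibition of at least 40%; inconclusive = mean inhibition at least 40% but some replicate below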;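 note: 0% = neutral control wells and 100% = positive control wells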
F508del corr: F508del CFTR correction, initial screen, CFBE line, single point. activity (quench increase), % at 7.58 µM. hit rate 0.36% among 350,000. CFBE cells, YFP halide quenching; stimulated with forskolin plus potentiator P3; % fluorescence drop versus neutral controls;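 active = mean added fluorescence quench of at least 8% versus neutral control, with both replicates also reaching 8%; inconclusive = only one of the mean or replicate conditions met; inactive = mean below 8% and not both replicates reaching 8%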;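 note: cells transiently co-express mutant CFTR-F508del with the halide-sensitive YFP; corrector assay measuring rescue of mutant channel to the surface after 24 h compound exposure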
FN deposition inh: inhibitors of fibronectin matrix deposition, primary screen, AH1F cells, Alexa488-fibronectin fluorescence, plate reader. hit rate 0.086% among 350,000. inhibition, % at 12.6 µM. AH1F fibroblasts, overnight;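 active = mean inhibition across replicates of 30% or more, regardless of how many single replicates reach that level; inconclusive = mean under 30% yet at least half of replicates reach 30%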;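 note: positive control wells lacked labelled fibronectin entirely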
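Test system: AH1F fibroblast monolayer depositing Alexa488-labelled fibronectin into matrix. Input: 10000 cells per well. Technique: fluorescence, ex 485 nm, em 525 nm. Buffer or medium: DMEM plus 2% serum, read in PBS. Timing: 1 h cell adhesion before compound, then overnight fibronectin incubation. Compound: single dose, pinned. Read-out basis: inhibition from reduced deposited-fibronectin fluorescence.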
Starred values were filed as active, the others as inactive; ? = inconclusive; . = no result shown; ! = not active in a repeat. Most compounds without a hit are left out; they make up all but 1.9% or so of the library.

SMILES | Cneo AK release | Xi reactivation | DENV2 CPE rescue | PGC1a acetyl inh | F508del corr | FN deposition inh
C[C@@H]1CCCCO[C@@H](CN(C)Cc2ccc(Cl)c(Cl)c2)[C@H](C)CN([C@@H](C)CO)C(=O)c2cc(NC(=O)Nc3ccccc3)ccc2O1 | 12 | 0 | 32* | -46 | -2 | -7
COc1cc(OC)c2c(-c3cccc(-c4ccc(OC)c(OC)c4)c3)cc(=O)oc2c1 | 2 | 0 | -1 | -3 | 9.2* | -3
CCN[C@H]1CN(CCCOC)S(=O)(=O)c2sc(S(N)(=O)=O)cc21 | -1 | 0 | -2 | . | 10* | 3
CO[C@H]1CN(C)C(=O)c2cc(NC(=O)CC(F)(F)F)ccc2OC[C@@H](C)N(C(=O)C2CCOCC2)C[C@@H]1C | . | 0 | -7 | 16 | -2 | 0
Cc1noc(C)c1S(=O)(=O)Nc1ccc2c(c1)C(=O)N([C@@H](C)CO)C[C@H](C)[C@@H](CN(C)Cc1ccccc1)OCCCC[C@@H](C)O2 | 0 | 0 | -3 | -10 | 0 | -2
CCC(=O)Nc1ccc2c(c1)C(=O)N(C)C[C@@H](OC)[C@H](C)CN(C(=O)c1cccnc1)[C@@H](C)CO2 | -5 | 0 | -5 | -5 | -1 | 6
CCOC(=O)Nc1cc(C(=O)OC)ccc1C | . | . | . | 6 | . | 10
O=C(NCCN1CCCC1)[C@H]1[C@H](CO)[C@H]2Cn3c(cccc3=O)[C@@H]1N2C(=O)NC1CCCC1 | . | 0 | 23* | . | -2 | .
C[C@@H]1CN([C@@H](C)CO)C(=O)c2cccc(NC(=O)Nc3ccccc3)c2O[C@H]1CN(C)S(=O)(=O)c1ccccc1 | 1 | 0 | 40* | -1 | 1 | .
COc1ccccc1S(=O)(=O)N[C@@H]1C=C[C@@H](CC(=O)NCc2cccc(F)c2)O[C@@H]1CO | 10 | 0 | 2 | 1 | -1 | 1
CCS(=O)(=O)N1CCC2(CC1)CN(S(=O)(=O)c1cccc(OC)c1)[C@H](CO)c1[nH]c3cc(OC)ccc3c12 | . | 0 | 9 | -6 | -1 | .
C[C@H](CO)N1C[C@H](C)[C@H](CN(C)S(=O)(=O)c2ccccc2)Oc2c(NC(=O)C3CCCCC3)cccc2C1=O | -1 | 0 | 2 | 1 | -2 | .
O=C(Cc1cccnc1)N1CC(=O)N2[C@H](C1)[C@@H](c1ccc(-c3cccc(F)c3)cc1)[C@@H]2CO | . | 1 | . | . | . | .
COc1ccc(-c2ccc(C3[C@@H]4CN(S(=O)(=O)c5ccccc5C)C[C@H]3N4)cc2)cc1 (some centres not stated) | . | ? | 31*! | 2 | -1 | -11
O=C(N[C@H]1CC[C@@H](CCn2cc(C3CCCCC3)nn2)O[C@H]1CO)c1cccnc1 | 0 | 0 | 1 | -2 | -3 | -22
O=c1c2ccccc2nc2c3ccccc3c(NCCO)nn12 | -1 | 0 | 73* | -7 | 2 | -2
CC(C)CC#Cc1ccc([C@@H]2[C@@H](CO)N3CCCCN(S(=O)(=O)Cc4ccccc4)C[C@@H]23)cc1 | 0 | 0 | 22* | -8 | 0 | .
O=C(Nc1ccc2c(c1)OCO2)N[C@@H]1CC[C@H](CCNC(=O)C2CC2)O[C@H]1CO | -4 | 0 | -17 | -1 | -3 | 0
CC(C)CC#Cc1cnc2c(c1)C(=O)N([C@@H](C)CO)C[C@@H](C)[C@H](CN(C)Cc1cccc(F)c1)O2 | 1 | 0 | -16 | 9 | -2 | .
COc1ccc(S(=O)(=O)N(C)C[C@H]2OCCCC[C@H](C)Oc3ccc(NC(=O)Nc4ccccc4)cc3C(=O)N([C@@H](C)CO)C[C@H]2C)cc1 | -3 | 0 | 0 | -8 | 4 | 7
CCOC(=O)N1CCC(C(=O)NNC(=O)c2ccc(Cl)cc2Cl)CC1 | -1 | 0 | 45* | 8 | -2 | -3
CCN(CC)c1ccc(C(=O)N/N=C/c2ccccc2OC(F)F)cc1 | . | 0 | 1 | . | . | 41*
Nc1c(C(=O)c2ccco2)oc2ccccc12 | . | 0 | -1 | . | 14* | 5
